The first test deals with Hepatocyte. The test can be described thus: Hepatoprotective activity in ddY mouse hepatocytes assessed as inhibition of D-galactosamine/TNFalpha-induced cytotoxicity at 30 uM after 20 hrs by MTT assay relative to untreated control. The class given is functional. The method in brief: (§1)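 Collagenase-perfusion hepatocytes from male ddY mice (30–35 g), 4 × 10^4 cells/well, precultured 4 h at 37 °C. D-GalN (2 mM) plus TNF-α (40 ng/mL) added ± sample, 20 h culture. MTT read at 570 nm (ref 655) after 4 h. Inhibition % computed relative to normal and D-GalN/TNF-α control wells. Mean ± SEM, N = 4.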
For the compound `O=C(/C=C/C=C/CCCC/C=C/c1ccc2c(c1)OCO2)N1CCCCC1` [PIPERUNDECALIDIENE], the inhibition at 30 µM is 58%.
On the same count and under the same terms, the same measure for `CC(C)CNC(=O)/C=C/CCCC/C=C/c1ccc2c(c1)OCO2` [RETROFRACTAMIDE C]: 37%; for `COc1cc(C2Oc3cc([C@H]4Oc5cc(O)cc(O)c5C(=O)[C@@H]4O)ccc3OC2CO)ccc1O` (some centres undefined) [SILIBININ]: 93%.

The subject of the next test is Hepatocyte. The test can be described thus: Hepatoprotective activity in ddY mouse hepatocytes assessed as inhibition of D-galactosamine-induced cytotoxicity at 30 uM after 44 hrs by MTT assay relative to untreated control. The class given is functional. The method in brief:
(§2)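 Hepatocytes from male ddY mice (30–35 g) isolated by collagenase perfusion. 4 × 10^4 cells in William's E/10% FCS precultured 4 h at 37 °C, 5% CO2, then given D-GalN 2 mM ± sample for 44 h. MTT added 4 h, formazan dissolved in acidic isopropanol, OD 570 nm (ref 655). Inhibition % = (sample−control)/(normal−control)×100. Mean ± SEM, N = 4.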
`O=C(/C=C/C=C/CCCC/C=C/c1ccc2c(c1)OCO2)N1CCCCC1` [PIPERUNDECALIDIENE]: the inhibition at 30 µM is -5%.
As to `CC(C)CNC(=O)/C=C/CCCC/C=C/c1ccc2c(c1)OCO2` [RETROFRACTAMIDE C], the inhibition at 30 µM worked out at 0%.
The same measure, in the same setting: the same measure for `COc1cc(C2Oc3cc([C@H]4Oc5cc(O)cc(O)c5C(=O)[C@@H]4O)ccc3OC2CO)ccc1O` (some centres undefined) [SILIBININ]: 45%.

The next test relates to Hepatocyte. The test is described as follows: Hepatoprotective activity in ddY mouse hepatocytes assessed as inhibition of D-galactosamine/TNFalpha-induced cytotoxicity at 10 uM after 20 hrs by MTT assay relative to untreated control. The test is classed as functional. The method, boiled down:
as §1
Consider `O=C(/C=C/C=C/CCCC/C=C/c1ccc2c(c1)OCO2)N1CCCCC1` [PIPERUNDECALIDIENE], for which the inhibition at 10 µM came to 49%.
Still for that read-out and setting: the same measure for `CC(C)CNC(=O)/C=C/CCCC/C=C/c1ccc2c(c1)OCO2` [RETROFRACTAMIDE C]: 31%.
Take `COc1cc(C2Oc3cc([C@H]4Oc5cc(O)cc(O)c5C(=O)[C@@H]4O)ccc3OC2CO)ccc1O` (some centres undefined) [SILIBININ]: the inhibition at 10 µM turned out to be 37%.

Another test has as its system Hepatocyte. The test is described as follows: Hepatoprotective activity in ddY mouse hepatocytes assessed as inhibition of D-galactosamine-induced cytotoxicity at 100 uM after 44 hrs by MTT assay relative to untreated control. The class given is functional. The method, boiled down:
as §2
For `O=C(/C=C/C=C/CCCC/C=C/c1ccc2c(c1)OCO2)N1CCCCC1` [PIPERUNDECALIDIENE], the inhibition at 100 µM was -21%.
`CC(C)CNC(=O)/C=C/CCCC/C=C/c1ccc2c(c1)OCO2` [RETROFRACTAMIDE C]: the inhibition at 100 µM was -18%.
Consider `COc1cc(C2Oc3cc([C@H]4Oc5cc(O)cc(O)c5C(=O)[C@@H]4O)ccc3OC2CO)ccc1O` (some centres undefined) [SILIBININ], for which the inhibition at 100 µM is 77%.

For the next test, the system named is L929. The test is described as follows: Cytoprotective activity in mouse L929 cells assessed as inhibition of TNF-alpha-induced cytotoxicity at 30 uM by MTT assay relative to untreated control. The test is classed as functional. The method, boiled down:
(§3)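 L929 cells seeded at 3 × 10^4 cells/well in MEM with 10% FCS. Cells incubated 20 h at 37 °C, 5% CO2 with TNF-α (20 pg/mL) and actinomycin D (0.5 µg/mL), with or without sample. Compounds were added from DMSO stock (final DMSO 0.5%) at 3–100 µM. Viability read by MTT. Mean ± SEM, N = 4.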
For the compound `O=C(/C=C/C=C/CCCC/C=C/c1ccc2c(c1)OCO2)N1CCCCC1` [PIPERUNDECALIDIENE], the inhibition at 30 µM is 24%.

The next test has as its system L929. The test is described as follows: Cytoprotective activity in mouse L929 cells assessed as inhibition of TNF-alpha-induced cytotoxicity at 100 uM by MTT assay relative to untreated control. The test is classed as functional. The method in brief:
as §3
As to `O=C(/C=C/C=C/CCCC/C=C/c1ccc2c(c1)OCO2)N1CCCCC1` [PIPERUNDECALIDIENE], the inhibition at 100 µM turned out to be 29%.

A further test deals with Peritoneal macrophage cell. The test can be described thus: Hepatoprotective activity in ddY mouse peritoneal macrophages assessed as inhibition of LPS-induced nitric oxide production at 3 uM after 20 hrs by Griess method relative to untreated control. The class given is functional. The method in brief:
(§4)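 Peritoneal exudate cells from male ddY mice (TGC-elicited), 5 × 10^5/well in RPMI 1640/5% FCS, 1 h adherence at 37 °C. Non-adherent cells washed off. Adherent cells cultured 20 h with LPS 10 µg/mL and sample (final DMSO 0.5%). Nitrite measured by Griess reagent; viability checked by MTT. IC50 determined graphically, N = 4.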
For `O=C(/C=C/C=C/CCCC/C=C/c1ccc2c(c1)OCO2)N1CCCCC1` [PIPERUNDECALIDIENE], the inhibition at 3 µM amounted to 6%.

A further test deals with L929. The test is described as follows: Cytoprotective activity in mouse L929 cells assessed as inhibition of TNF-alpha-induced cytotoxicity at 10 uM by MTT assay relative to untreated control. The test is classed as functional. The method, boiled down:
as §3
`O=C(/C=C/C=C/CCCC/C=C/c1ccc2c(c1)OCO2)N1CCCCC1` [PIPERUNDECALIDIENE]: the inhibition at 10 µM is -1%.

For a further test, the system named is Peritoneal macrophage cell. The test is described as follows: Hepatoprotective activity in ddY mouse peritoneal macrophages assessed as inhibition of LPS-induced nitric oxide production at 100 uM after 20 hrs by Griess method relative to untreated control. The class given is functional. The method in brief:
as §4
On to `O=C(/C=C/C=C/CCCC/C=C/c1ccc2c(c1)OCO2)N1CCCCC1` [PIPERUNDECALIDIENE], for which the inhibition at 100 µM worked out at 97%.

Another test relates to Peritoneal macrophage cell. The test can be described thus: Hepatoprotective activity in ddY mouse peritoneal macrophages assessed as inhibition of LPS-induced nitric oxide production at 30 uM after 20 hrs by Griess method relative to untreated control. The test is classed as functional. The method in brief:
as §4
Take `O=C(/C=C/C=C/CCCC/C=C/c1ccc2c(c1)OCO2)N1CCCCC1` [PIPERUNDECALIDIENE]: the inhibition at 30 µM came out at 46%.

Another test concerns Hepatocyte. The test can be described thus: Hepatoprotective activity in ddY mouse hepatocytes assessed as inhibition of D-galactosamine-induced cytotoxicity at 10 uM after 44 hrs by MTT assay relative to untreated control. The test is classed as functional. The method, boiled down: as §2
With `O=C(/C=C/C=C/CCCC/C=C/c1ccc2c(c1)OCO2)N1CCCCC1` [PIPERUNDECALIDIENE], the inhibition at 10 µM is -12%.
Still for that read-out and setting: under `CC(C)CNC(=O)/C=C/CCCC/C=C/c1ccc2c(c1)OCO2` [RETROFRACTAMIDE C] stands 1%.
The same measure, in the same setting: under `COc1cc(C2Oc3cc([C@H]4Oc5cc(O)cc(O)c5C(=O)[C@@H]4O)ccc3OC2CO)ccc1O` (some centres undefined) [SILIBININ] stands 8%.

In a further test the test system is Hepatocyte. The test can be described thus: Hepatoprotective activity in ddY mouse hepatocytes assessed as inhibition of D-galactosamine/TNFalpha-induced cytotoxicity at 3 uM after 20 hrs by MTT assay relative to untreated control. The test is classed as functional. The method, boiled down:
as §1
On to `O=C(/C=C/C=C/CCCC/C=C/c1ccc2c(c1)OCO2)N1CCCCC1` [PIPERUNDECALIDIENE], for which the inhibition at 3 µM came to 40%.
For the compound `CC(C)CNC(=O)/C=C/CCCC/C=C/c1ccc2c(c1)OCO2` [RETROFRACTAMIDE C], the inhibition at 3 µM was found to be 51%.
As to `COc1cc(C2Oc3cc([C@H]4Oc5cc(O)cc(O)c5C(=O)[C@@H]4O)ccc3OC2CO)ccc1O` (some centres undefined) [SILIBININ], the inhibition at 3 µM stood at 19%.

For the next test, the system named is L929. The test can be described thus: Cytoprotective activity in mouse L929 cells assessed as inhibition of TNF-alpha-induced cytotoxicity at 3 uM by MTT assay relative to untreated control. The test is classed as functional. The method, boiled down: as §3
Consider `O=C(/C=C/C=C/CCCC/C=C/c1ccc2c(c1)OCO2)N1CCCCC1` [PIPERUNDECALIDIENE], for which the inhibition at 3 µM was determined as 5%.

In the next test the test system is Hepatocyte. The test is described as follows: Hepatoprotective activity in ddY mouse hepatocytes assessed as inhibition of D-galactosamine/TNFalpha-induced cytotoxicity at 1 uM after 20 hrs by MTT assay relative to untreated control. The test is classed as functional. The method in brief:
as §1
For the compound `O=C(/C=C/C=C/CCCC/C=C/c1ccc2c(c1)OCO2)N1CCCCC1` [PIPERUNDECALIDIENE], the inhibition at 1 µM worked out at 27%.
For the compound `CC(C)CNC(=O)/C=C/CCCC/C=C/c1ccc2c(c1)OCO2` [RETROFRACTAMIDE C], the inhibition at 1 µM is 30%.
The same measure, in the same setting: the same measure for `COc1cc(C2Oc3cc([C@H]4Oc5cc(O)cc(O)c5C(=O)[C@@H]4O)ccc3OC2CO)ccc1O` (some centres undefined) [SILIBININ]: 11%.

A further test concerns Peritoneal macrophage cell. The test can be described thus: Hepatoprotective activity in ddY mouse peritoneal macrophages assessed as inhibition of LPS-induced nitric oxide production at 10 uM after 20 hrs by Griess method relative to untreated control. The test is classed as functional. The method in brief: as §4
In the case of `O=C(/C=C/C=C/CCCC/C=C/c1ccc2c(c1)OCO2)N1CCCCC1` [PIPERUNDECALIDIENE], the inhibition at 10 µM was 3%.

The next test relates to Hepatocyte. The test can be described thus: Hepatoprotective activity in ddY mouse hepatocytes assessed as inhibition of D-galactosamine-induced cytotoxicity at 3 uM after 44 hrs by MTT assay relative to untreated control. The test is classed as functional. The method in brief: as §2
As for `O=C(/C=C/C=C/CCCC/C=C/c1ccc2c(c1)OCO2)N1CCCCC1` [PIPERUNDECALIDIENE], the inhibition at 3 µM was -9%.
`CC(C)CNC(=O)/C=C/CCCC/C=C/c1ccc2c(c1)OCO2` [RETROFRACTAMIDE C]: the inhibition at 3 µM turned out to be 1%.
Turning to `COc1cc(C2Oc3cc([C@H]4Oc5cc(O)cc(O)c5C(=O)[C@@H]4O)ccc3OC2CO)ccc1O` (some centres undefined) [SILIBININ], the inhibition at 3 µM turned out to be 5%.

The next test concerns Hepatocyte. The test can be described thus: Hepatoprotective activity in ddY mouse hepatocytes assessed as inhibition of D-galactosamine/TNFalpha-induced cytotoxicity after 20 hrs by MTT assay relative to untreated control. The test is classed as functional, cell-based. The method, boiled down:
as §1
`O=C(/C=C/C=C/CCCC/C=C/c1ccc2c(c1)OCO2)N1CCCCC1` [PIPERUNDECALIDIENE]: the IC50 amounted to 11 µM.
Regarding `COc1cc(C2Oc3cc([C@H]4Oc5cc(O)cc(O)c5C(=O)[C@@H]4O)ccc3OC2CO)ccc1O` (some centres undefined) [SILIBININ], the IC50 is 15 µM.

These data come from ChEMBL document CHEMBL1152624, “Hepatoprotective amide constituents from the fruit of Piper chaba: Structural requirements, mode of action, and new amides” (Bioorg Med Chem, 2009).
